From ChEMBL document CHEMBL4020714, “Design, synthesis, and evaluation of curcumin derivatives as Nrf2 activators and cytoprotectors against oxidative death” (Eur J Med Chem, 2017)
Calls of active or inactive are those of the source. The calls are words filed in the database; no cut-off is given here.

Legend:
[1] = biological target: Keap1/Nrf2 (Homo sapiens) (UniProt Q16236+Q14145); experiment: Inhibition of Keap1/Nrf2 interaction in human HepG2 cells assessed as increase in Nrf2 expression level after 3 hrs in presence of DTT for 1 hr prior to compound treatment by Western blot analysis; assay type: cell-based
Outline: (§1)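 HepG2 cells (2×10^6/well) treated at the indicated concentrations and times. Whole-cell lysates, or nuclear and cytoplasmic fractions, are prepared and quantified by BCA. Samples are run at 40 μg/lane on 12% SDS-PAGE, transferred to nitrocellulose, probed with specific antibodies and HRP secondary (1/5000), and detected by ECL. Where used, LY294002 (15 μM), SP600125 (25 μM) or DTT (400 μM) is added 1 h before compound.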

[2] = biological target: T1, Nuclear factor erythroid 2-related factor 2 (Homo sapiens) (UniProt Q16236); experiment: Activation of Nrf2 in human HepG2 cells assessed as increase in nuclear Nrf2 expression level after 3 hrs by Western blot analysis; assay type: cell-based; outline: as §1
T1 sequence (whole entry): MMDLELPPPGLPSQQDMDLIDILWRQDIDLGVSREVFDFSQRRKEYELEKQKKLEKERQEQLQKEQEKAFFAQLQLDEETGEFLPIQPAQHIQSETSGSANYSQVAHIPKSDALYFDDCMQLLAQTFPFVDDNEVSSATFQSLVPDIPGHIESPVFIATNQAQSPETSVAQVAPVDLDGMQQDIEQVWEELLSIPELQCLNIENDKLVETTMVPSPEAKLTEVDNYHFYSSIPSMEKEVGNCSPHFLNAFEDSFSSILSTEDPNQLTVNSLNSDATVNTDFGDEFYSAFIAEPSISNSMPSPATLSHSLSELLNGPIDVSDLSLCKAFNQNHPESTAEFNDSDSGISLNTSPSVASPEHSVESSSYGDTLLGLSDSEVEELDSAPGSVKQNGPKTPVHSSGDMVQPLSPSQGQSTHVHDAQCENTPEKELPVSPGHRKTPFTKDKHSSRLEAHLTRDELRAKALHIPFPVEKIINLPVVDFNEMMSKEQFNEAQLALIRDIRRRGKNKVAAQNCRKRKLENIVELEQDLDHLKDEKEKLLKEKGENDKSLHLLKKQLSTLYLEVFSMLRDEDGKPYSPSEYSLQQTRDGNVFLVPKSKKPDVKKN

[3] = biological target: T1, Nuclear factor erythroid 2-related factor 2 (Homo sapiens); experiment: Activation of Nrf2 in human HepG2 cells assessed as increase in cytosolic Nrf2 expression level at 5 uM after 1 to 6 hrs by Western blot analysis; assay type: cell-based; outline: as §1
[4] = biological target: RAC-alpha serine/threonine-protein kinase (Homo sapiens) (UniProt P31749); experiment: Induction of Akt phosphorylation in human HepG2 cells at 5 uM by Western blot analysis; assay type: cell-based; conditions: TDE = time-dependent effect; outline: as §1
[5] = biological target: T1, Nuclear factor erythroid 2-related factor 2 (Homo sapiens); experiment: (§2) Activation of Nrf2 in human HepG2 cells assessed as cytoprotection against t-BHP-induced oxidative cell death at 5 uM incubated for 24 hrs followed by compound removal with subsequent incubation with 900 uM of t-BHP for 6 hrs in presence of 15 uM PI3K/Akt inhibitor LY294002 for 1 hr prior to compound treatment by MTT assay; assay type: cell-based
Outline: (§3)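 HepG2 cells (5×10^3/well) seeded and grown 24 h in 1640 medium with 10% FBS at 37 °C and 5% CO2. Compound is added for 24 h, then removed, and cells are challenged with 900 μM t-BHP for 6 h at 37 °C. MTT (0.5 mg/mL) is added for 4 h, formazan dissolved in DMSO, and absorbance read at 570 nm. Where used, inhibitors are added 1 h before compound. Mean ± SD of three independent experiments.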

[6] = biological target: T1, Nuclear factor erythroid 2-related factor 2 (Homo sapiens); experiment: Activation of Nrf2 in human HepG2 cells assessed as increase in GCLC expression level at 5 uM by Western blot analysis; assay type: cell-based; conditions: TDE = time-dependent effect; outline: as §1
[7] = biological target: T1, Nuclear factor erythroid 2-related factor 2 (Homo sapiens); experiment: Activation of Nrf2 in human HepG2 cells assessed as increase in Nrf2 expression level after 3 hrs by Western blot analysis; assay type: cell-based; outline: as §1
[8] = biological target: T1, Nuclear factor erythroid 2-related factor 2 (Homo sapiens); experiment: as §2, with “100 nM copper chelator NEO” for “15 uM PI3K/Akt inhibitor LY294002”; assay type: cell-based; outline: as §3
[9] = biological target: T1, Nuclear factor erythroid 2-related factor 2 (Homo sapiens); experiment: as §2, with “400” for “15”, “metal ion chelator EDTA” for “PI3K/Akt inhibitor LY294002”; assay type: cell-based
[10] = biological target: Kelch-like ECH-associated protein 1 (Homo sapiens) (UniProt Q14145); experiment: Induction of keap1-dependent Nrf2 stabilization in human HepG2 cells assessed as upregulation of total Nrf2 expression at 5 uM by Western blot analysis; assay type: cell-based; conditions: TDE = time-dependent effect; outline: as §1
[11] = biological target: T1, Nuclear factor erythroid 2-related factor 2 (Homo sapiens); experiment: as §2, with “100” for “15”, “iron chelator DFO” for “PI3K/Akt inhibitor LY294002”; assay type: cell-based; outline: as §3
[12] = biological target: T1, Nuclear factor erythroid 2-related factor 2 (Homo sapiens); experiment: Activation of Nrf2 in human HepG2 cells assessed as increase in HO-1 expression level after 24 hrs by Western blot analysis; assay type: cell-based; outline: as §1
[13] = biological target: T1, Nuclear factor erythroid 2-related factor 2 (Homo sapiens); experiment: Activation of Nrf2 in human HepG2 cells assessed as increase in GCLM expression level at 5 uM by Western blot analysis; assay type: cell-based; conditions: TDE = time-dependent effect; outline: as §1
[14] = Stability of the compound in PBS at 40 uM at pH 7.4 at 25 degC measured for 30 mins by UV-Vis spectrophotometric analysis; assay type: physicochemical; conditions: buffer, pH 7.4, 0.5 h
Outline: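 Compound at 40 μM in PBS (pH 7.4) at 25 °C. UV-visible absorption spectra recorded every 2 min for 30 min against blanks of solution plus DMSO.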

[15] = biological target: T1, Nuclear factor erythroid 2-related factor 2 (Homo sapiens); experiment: Activation of Nrf2 in human HepG2 cells assessed as increase in GCLC expression level at 5 uM in presence of 25 uM JNK inhibitor SP600125 for 1 hr prior to compound treatment by Western blot analysis; assay type: cell-based; outline: as §1
Homo sapiens = species: Homo sapiens; experiment: Induction of ERK phosphorylation in human HepG2 cells at 5 uM after 15 to 120 mins by Western blot analysis; assay type: cell-based; outline: as §1
[16] = biological target: T1, Nuclear factor erythroid 2-related factor 2 (Homo sapiens); experiment: Activation of Nrf2 in human HepG2 cells assessed as increase in GCLM expression level at 5 uM in presence of 25 uM JNK inhibitor SP600125 for 1 hr prior to compound treatment by Western blot analysis; assay type: cell-based; outline: as §1
HepG2 = experiment: Antioxidant activity against t-BHP-induced oxidative stress in human HepG2 cells assessed as inhibition of intracellular ROS accumulation incubated for 24 hrs followed by t-BHP addition for 3 hrs by DCFH-DA staining based flow cytometric analysis; assay type: functional, cell-based
Outline: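 HepG2 cells (4×10^5/well) exposed to compound (1.25, 2.5 or 5 μM) or DMSO for 24 h, then to 900 μM t-BHP for 3 h. Cells collected, stained with 3 μM DCFH-DA for 30 min at 37 °C in the dark, washed with PBS, and analysed at once by flow cytometry (FITC channel). Values normalised to the corresponding control.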

[17] = biological target: T1, Nuclear factor erythroid 2-related factor 2 (Homo sapiens); experiment: Activation of Nrf2 in human HepG2 cells assessed as increase in nuclear Nrf2 expression level at 5 uM after 12 hrs by Western blot analysis; assay type: cell-based; outline: as §1
[18] = biological target: T1, Nuclear factor erythroid 2-related factor 2 (Homo sapiens); experiment: Activation of Nrf2 in human HepG2 cells assessed as increase in HO-1 expression level at 5 uM in presence of 15 uM PI3K/Akt inhibitor LY294002 for 1 hr prior to compound treatment by Western blot analysis; assay type: cell-based; outline: as §1

Sequence of Kelch-like ECH-associated protein 1 (Homo sapiens) (Q14145 whole entry): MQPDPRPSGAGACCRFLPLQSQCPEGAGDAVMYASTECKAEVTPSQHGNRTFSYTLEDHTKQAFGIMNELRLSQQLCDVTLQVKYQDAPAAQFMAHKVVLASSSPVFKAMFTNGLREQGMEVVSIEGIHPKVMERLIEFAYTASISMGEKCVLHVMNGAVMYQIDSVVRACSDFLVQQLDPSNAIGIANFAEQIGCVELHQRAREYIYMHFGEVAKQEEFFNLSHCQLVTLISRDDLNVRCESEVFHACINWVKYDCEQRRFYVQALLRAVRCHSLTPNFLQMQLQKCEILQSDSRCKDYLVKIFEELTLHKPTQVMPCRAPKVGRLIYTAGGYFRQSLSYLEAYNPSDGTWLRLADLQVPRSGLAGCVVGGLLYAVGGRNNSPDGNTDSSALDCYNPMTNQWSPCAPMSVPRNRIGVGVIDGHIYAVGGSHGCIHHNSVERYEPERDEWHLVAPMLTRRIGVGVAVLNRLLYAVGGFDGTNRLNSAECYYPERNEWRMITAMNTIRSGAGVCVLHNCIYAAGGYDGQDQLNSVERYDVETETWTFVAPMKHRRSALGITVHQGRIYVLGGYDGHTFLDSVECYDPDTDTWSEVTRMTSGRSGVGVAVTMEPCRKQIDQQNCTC
Sequence of Keap1/Nrf2 (Homo sapiens) (Q14145 whole entry, looked up, one chain of several): as the sequence (Q14145 whole entry) above
Sequence of RAC-alpha serine/threonine-protein kinase (Homo sapiens) (P31749 whole entry): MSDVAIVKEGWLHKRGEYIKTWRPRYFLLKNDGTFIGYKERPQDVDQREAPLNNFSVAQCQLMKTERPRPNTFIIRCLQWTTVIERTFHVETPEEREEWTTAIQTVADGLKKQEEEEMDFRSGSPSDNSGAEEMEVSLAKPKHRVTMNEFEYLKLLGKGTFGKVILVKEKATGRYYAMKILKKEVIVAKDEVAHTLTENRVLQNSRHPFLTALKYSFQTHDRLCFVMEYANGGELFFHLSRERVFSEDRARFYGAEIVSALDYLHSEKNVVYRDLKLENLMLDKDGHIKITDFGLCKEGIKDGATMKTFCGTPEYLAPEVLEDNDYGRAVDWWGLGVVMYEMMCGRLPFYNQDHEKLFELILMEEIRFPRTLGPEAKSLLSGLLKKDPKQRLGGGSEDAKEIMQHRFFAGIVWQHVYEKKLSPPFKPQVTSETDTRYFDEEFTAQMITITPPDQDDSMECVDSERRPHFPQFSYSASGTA

## CC(C)(C(=O)/C=C/c1ccc(O)c(O)c1)C(=O)/C=C/c1ccc(O)c(O)c1
[1]
  inhibition: inactive
[2]
  Activity: Dose-dependent effect
[3]
  Activity: Active
[4]
  Activity: Tde
[5]
  Activity: inactive
[6]
  Activity: Tde
[7]
  Activity: Active
[8]
  Activity: inactive
[9]
  Activity: inactive
[10]
  Activity: Tde
[11]
  Activity: inactive
[12]
  Activity: Dose-dependent effect
[13]
  Activity: Tde
[14]
  Stability: Stable
[15]
  Activity: inactive
Homo sapiens
  Activity: inactive
[16]
  Activity: inactive
HepG2
  inhibition: Dose-dependent effect
[17]
  Activity: inactive
[18]
  Activity: inactive
